What was measured:
[1] = Stability of the compound in solid state; type: physicochemical
[2] = Plasma concentration in Sprague-Dawley rat at 1261 ug/kg/day measured on day 7 by 7-day snout-only inhalation assay; type: ADME; details: inhaled, 1.261 mg/kg
Procedure, shortened: (§1)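 Sprague–Dawley male rats exposed snout-only to a dry powder formulation of the 4-biphenylsulfonic acid salt for 7 days at 181, 344, 703 and 1261 (μg/kg)/day (measured aerosol 5.1, 9.8, 19.9, 35.7 μg/L). Assessed clinically, with body weight, hematology, biochemistry and respiratory tract evaluation. Plasma exposure measured on day 7 as ng·h/mL.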

[3] = Solubility of the compound in water; type: physicochemical
Rattus norvegicus [4] = test: Toxicity in Sprague-Dawley rat assessed as minimal irritancy in nasal cavity at 703 to 1261 ug/kg/day by 7-day snout-only inhalation assay; type: organism-based; details: in vivo, inhaled_or_intranasal; procedure, shortened: as §1
Rattus norvegicus [5] = test: Toxicity in Sprague-Dawley rat assessed as hematology at 181 to 1261 ug/kg/day by 7-day snout-only inhalation assay; type: organism-based; details: in vivo, inhaled_or_intranasal; procedure, shortened: as §1
Salmonella typhimurium [6] = test: Genotoxicity in Salmonella typhimurium by Ames assay in presence of rat liver metabolic activation system; type: toxicity, organism-based; details: salmonella enterica subsp. enterica serovar typhimurium
Procedure, shortened: (§2)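 Acetate and 4-biphenylsulfonate salts screened in Ames and mouse lymphoma L5178Y assays, with and without a rat liver metabolic activation system.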

Rattus norvegicus [7] = test: Toxicity in Sprague-Dawley rat assessed as body weight change at 181 to 1261 ug/kg/day by 7-day snout-only inhalation assay; type: organism-based; details: in vivo, inhaled_or_intranasal; procedure, shortened: as §1
[8] = Stability of the compound in solution state; type: physicochemical
Salmonella typhimurium [9] = test: Genotoxicity in Salmonella typhimurium by Ames assay; type: toxicity, organism-based; details: salmonella enterica subsp. enterica serovar typhimurium; procedure, shortened: as §2
Rattus norvegicus [10] = test: Toxicity in Sprague-Dawley rat at 181 to 1261 ug/kg/day by 7-day snout-only inhalation assay; type: organism-based; details: in vivo, inhaled_or_intranasal; procedure, shortened: as §1
Rattus norvegicus [11] = test: Toxicity in Sprague-Dawley rat assessed as minimal irritancy in laryngeal region at 703 to 1261 ug/kg/day by 7-day snout-only inhalation assay; type: organism-based; details: in vivo, inhaled_or_intranasal; procedure, shortened: as §1
L5178Y [12] = test: Genotoxicity against mouse L5178Y cells in presence of rat liver metabolic activation system; type: toxicity, cell-based; procedure, shortened: as §2
L5178Y [13] = test: Genotoxicity against mouse L5178Y cells; type: toxicity, cell-based; procedure, shortened: as §2
[14] = Oral absorption in Han Wistar rat at 2 mg/kg up to 7 hrs by LC-MS/MS analysis; type: ADME, organism-based; parameters: dose 2 mg/kg; details: in vivo, read-out: Fa
Procedure, shortened: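 Rat oral absorption from hepatic portal vein plasma, corrected for systemic circulation levels, after β-glucuronidase treatment of samples (deconjugated HPV model). Expressed as h·ng/mL.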

Cavia porcellus [15] = test: Bronchodilatory activity in guinea pig assessed as inhibition of histamine-induced bronchoconstriction administered via nebulization 2 mins prior to histamine challenge; type: functional
Procedure, shortened: (§3)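 Conscious guinea pigs, n = 24 per group, given test agonist as a nebulized solution in dimethylacetamide–saline vehicle (2 min nebulization) before histamine (10 mM, nebulized 1.3 min) in a whole-body plethysmograph. PenH recorded for 15 min as index of airway obstruction. Dose expressed as nebulizer concentration; duration taken as time to 50% recovery.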

Cavia porcellus [16] = test: Bronchodilatory activity in guinea pig assessed as duration of action of inhibition of histamine-induced bronchoconstriction at EC90 administered via nebulization 2 mins prior to histamine challenge; type: functional; procedure, shortened: as §3
[17] = target: Beta-2 adrenergic receptor (Homo sapiens, UniProt P07550); test: Agonist activity at human beta2 adrenoceptor transfected in CHO cells assessed as cyclic AMP accumulation after 45 mins by fluorescence polarization assay; type: functional, cell-based
[18] = target: Beta-3 adrenergic receptor (Homo sapiens, UniProt P13945); test: Agonist activity at human beta3 adrenoceptor transfected in CHO cells assessed as cyclic AMP accumulation after 45 mins by fluorescence polarization assay; type: cell-based
[19] = target: Beta-1 adrenergic receptor (Homo sapiens, UniProt P08588); test: Agonist activity at human beta1 adrenoceptor transfected in CHO cells assessed as cyclic AMP accumulation after 45 mins by fluorescence polarization assay; type: cell-based
Sequence of Beta-1 adrenergic receptor (P08588 whole entry): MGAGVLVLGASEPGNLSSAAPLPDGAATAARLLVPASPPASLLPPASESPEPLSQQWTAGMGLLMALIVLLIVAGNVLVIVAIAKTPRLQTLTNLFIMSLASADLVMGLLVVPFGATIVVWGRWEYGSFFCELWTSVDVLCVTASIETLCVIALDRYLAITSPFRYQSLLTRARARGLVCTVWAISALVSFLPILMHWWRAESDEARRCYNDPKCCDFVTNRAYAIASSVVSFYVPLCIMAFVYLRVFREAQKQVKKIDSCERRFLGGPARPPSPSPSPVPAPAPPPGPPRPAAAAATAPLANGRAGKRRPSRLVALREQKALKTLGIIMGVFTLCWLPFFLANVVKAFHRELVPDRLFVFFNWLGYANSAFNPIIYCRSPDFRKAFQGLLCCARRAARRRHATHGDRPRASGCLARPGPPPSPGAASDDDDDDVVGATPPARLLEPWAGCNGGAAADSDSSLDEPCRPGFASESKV

Sequence of Beta-3 adrenergic receptor (P13945 whole entry): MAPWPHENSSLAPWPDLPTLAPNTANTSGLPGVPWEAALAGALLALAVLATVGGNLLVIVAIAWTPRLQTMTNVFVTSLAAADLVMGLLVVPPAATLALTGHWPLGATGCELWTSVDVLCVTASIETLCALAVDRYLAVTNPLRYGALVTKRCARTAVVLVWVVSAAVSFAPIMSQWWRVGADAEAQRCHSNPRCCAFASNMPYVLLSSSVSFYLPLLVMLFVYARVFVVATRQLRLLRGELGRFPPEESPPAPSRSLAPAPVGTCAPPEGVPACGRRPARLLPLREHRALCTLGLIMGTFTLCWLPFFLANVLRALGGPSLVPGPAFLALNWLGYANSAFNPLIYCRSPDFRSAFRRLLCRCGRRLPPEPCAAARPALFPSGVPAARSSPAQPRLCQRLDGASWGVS
Sequence of Beta-2 adrenergic receptor (P07550 whole entry): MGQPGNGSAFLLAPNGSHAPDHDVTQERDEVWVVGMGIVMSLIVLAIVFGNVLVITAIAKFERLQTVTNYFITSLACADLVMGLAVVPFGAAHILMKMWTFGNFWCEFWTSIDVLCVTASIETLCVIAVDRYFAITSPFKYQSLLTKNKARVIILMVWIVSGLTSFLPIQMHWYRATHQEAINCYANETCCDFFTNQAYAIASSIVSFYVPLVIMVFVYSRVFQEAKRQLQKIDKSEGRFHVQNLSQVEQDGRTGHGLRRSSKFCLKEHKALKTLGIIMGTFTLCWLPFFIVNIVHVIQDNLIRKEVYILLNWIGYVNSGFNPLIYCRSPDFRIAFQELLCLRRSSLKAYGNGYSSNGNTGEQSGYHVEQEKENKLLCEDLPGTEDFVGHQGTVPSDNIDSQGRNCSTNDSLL

| Structure (SMILES) | EC50 [17] [µM] | EC50 [18] [µM] | EC50 [19] [µM] | further results |
| --- | --- | --- | --- | --- |
| O=S(=O)(O)c1ccc(-c2ccccc2)cc1.O=S(=O)(c1cccc(CCCCOCCCCCCNC[C@H](O)c2ccc(O)c(CO)c2)c1)C1CCCC1 |  |  |  | Stability [1]: Stable; AUC [2]: 0.146 µg·h/mL; solubility [3]: < 0.01 mg/mL; Activity (Rattus norvegicus [4]): Non-toxic; Activity (Rattus norvegicus [5]): Non-toxic; Activity (Salmonella typhimurium [6]): Non-toxic; Activity (Rattus norvegicus [7]): Non-toxic; Stability [8]: Unstable; Activity (Salmonella typhimurium [9]): Non-toxic; Activity (Rattus norvegicus [10]): Non-toxic; Activity (Rattus norvegicus [11]): Non-toxic; Activity (L5178Y [12]): Non-toxic; Activity (L5178Y [13]): Non-toxic |
| OCc1cc(C(O)CNCCCCCCOCCCCc2ccccc2)ccc1O (configuration not stated) [SALMETEROL] |  |  |  | AUC at 7 h [14]: 0.252 µg·h/mL |
| CC(=O)O.OCc1cc(C(O)CNCCCCCCOCCCCc2ccccc2)ccc1O (configuration not stated) |  |  |  | EC90 (Cavia porcellus [15]): 50 µM; Time (Cavia porcellus [16]): 13 h |
| O=S(=O)(c1ccc(CCCCOCCCCCCNC[C@H](O)c2ccc(O)c(CO)c2)cc1)C1CCCC1 | 0.0316 | 0.398 | 1 |  |
| CS(=O)(=O)c1ccc(CCCCOCCCCCCNC[C@H](O)c2ccc(O)c(CO)c2)cc1 | 0.02 | 3.98 | 6.31 |  |
| O=S(=O)(c1cccc(CCCCOCCCCCCNC[C@H](O)c2ccc(O)c(CO)c2)c1)C1CC=CC1 | 0.001 | 0.398 | 0.501 |  |

More lines, in order of falling EC50 [17], values ahead:

| EC50 [17] [µM] | EC50 [18] [µM] | EC50 [19] [µM] | Structure (SMILES) | further results |
| --- | --- | --- | --- | --- |
| 0.0398 | 2.51 | 2 | O=S1(=O)CCCc2ccc(CCCCOCCCCCCNC[C@H](O)c3ccc(O)c(CO)c3)cc21 |  |
| 0.00794 | 2 | 2 | O=S1(=O)CCc2ccc(CCCCOCCCCCCNC[C@H](O)c3ccc(O)c(CO)c3)cc21 |  |
| 0.00158 | 0.251 | 0.251 | O=S(=O)(c1cccc(CCCCOCCCCCCNC[C@H](O)c2ccc(O)c(CO)c2)c1)C1CCCCC1 |  |
| 0.000501 | 0.316 | 0.158 | Cc1cc(CCCCOCCCCCCNC[C@H](O)c2ccc(O)c(CO)c2)cc(S(=O)(=O)C2CCCC2)c1 |  |

Source: ChEMBL document CHEMBL3124822, “Discovery of a rapidly metabolized, long-acting β(2) adrenergic receptor agonist with a short onset time incorporating a sulfone group suitable for once-daily dosing” (J Med Chem, 2014)
